Results on 6 compounds are retold here after ChEMBL document CHEMBL1255383, “Reduced histone deacetylase 7 activity restores function to misfolded CFTR in cystic fibrosis” (Nat Chem Biol, 2010).

Calls of active or inactive are those of the source. The rule behind the calls is not given here.

In test [1] the target is T1, Histone deacetylase 7 (Homo sapiens) (UniProt Q8WUI4).
T1 sequence (whole entry): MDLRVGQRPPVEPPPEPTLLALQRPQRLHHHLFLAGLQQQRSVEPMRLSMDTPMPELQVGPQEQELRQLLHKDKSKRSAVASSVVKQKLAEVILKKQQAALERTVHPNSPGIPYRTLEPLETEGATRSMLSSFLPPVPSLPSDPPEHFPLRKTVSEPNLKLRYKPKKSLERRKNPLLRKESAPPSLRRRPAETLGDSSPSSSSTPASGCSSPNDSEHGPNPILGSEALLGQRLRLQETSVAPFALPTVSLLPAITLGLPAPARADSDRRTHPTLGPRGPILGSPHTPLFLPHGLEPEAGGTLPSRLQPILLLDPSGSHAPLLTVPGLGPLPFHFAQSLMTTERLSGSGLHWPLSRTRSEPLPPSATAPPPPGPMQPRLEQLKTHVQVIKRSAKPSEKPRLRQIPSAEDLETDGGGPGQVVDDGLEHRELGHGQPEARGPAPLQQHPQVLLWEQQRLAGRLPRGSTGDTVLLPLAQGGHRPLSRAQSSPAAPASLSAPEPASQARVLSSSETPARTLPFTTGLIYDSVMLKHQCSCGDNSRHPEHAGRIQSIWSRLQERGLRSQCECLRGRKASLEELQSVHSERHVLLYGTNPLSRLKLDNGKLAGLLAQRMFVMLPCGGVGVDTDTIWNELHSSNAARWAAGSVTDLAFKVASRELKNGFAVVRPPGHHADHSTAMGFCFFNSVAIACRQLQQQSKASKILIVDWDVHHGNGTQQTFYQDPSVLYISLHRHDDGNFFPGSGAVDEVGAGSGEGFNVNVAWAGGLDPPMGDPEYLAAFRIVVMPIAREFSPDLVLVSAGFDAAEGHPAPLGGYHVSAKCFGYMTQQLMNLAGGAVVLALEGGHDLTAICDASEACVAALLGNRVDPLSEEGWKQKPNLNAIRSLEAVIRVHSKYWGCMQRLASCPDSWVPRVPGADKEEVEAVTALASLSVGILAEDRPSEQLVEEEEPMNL
In words: Inhibition of HDAC7 in human homozygous Fdelta508 primary bronchial epithelial cells assessed as induction of short circuit currents at 1 uM for 4, 6, and 8 days relative to control. Format: cell-based. The settings on record: Epithelial cell. An outline of the steps:
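Primary bronchial epithelial cells homozygous for ΔF508 from patients are grown on permeable supports. They are exposed to 1 μM for 4, 6 and 8 days against DMSO controls. ΔIsc is measured in Ussing chambers in μA/cm2, and is also compared with wild-type level.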

Test [2] concerns the target T1, Histone deacetylase 7 (Homo sapiens). In words: Inhibition of HDAC7 in wild-type CFTR expressing human primary lung cells assessed as induction of short circuit currents at 1 uM for 4, 6, and 8 days relative to control. It counts as cell-based.
For test [3] the target is unchanged. The test can be described thus: Inhibition of HDAC7 in wild-type CFTR expressing human primary lung cells assessed as forskolin-stimulated Fdelta508 CFTR channel activity at 10 uM after 24 hrs relative to control. Conditions: in the assay text read “Fdelta508 CFTR homozygous” for “wild-type CFTR expressing”. Format: cell-based. The essentials:
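Primary ΔF/ΔF human bronchial epithelial cells on permeable supports receive acute treatment, 10 μM for 24 h. The result is expressed relative to control.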

The target is the same in test [4]. The test can be described thus: Inhibition of HDAC7 in Fdelta508 CFTR-expressing human CFBE41o- monolayers assessed as increase in short circuit currents at 10 uM. An outline of the steps: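 CFBE41o- cells stably expressing ΔF508 CFTR are cultured on permeable supports and mounted for short-circuit current (Isc) measurement.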
For test [5] the target is unchanged. The test can be described thus: Inhibition of HDAC7 expressed in hamster BHK cell line assessed as increase in plasma membrane Fdelta508 CFTR protein at 1 uM by immunofluorescence method. Format: cell-based. An outline of the steps: (§1)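 Surface ΔF508extope is labelled with HA.11 antibody under non-permeabilizing conditions.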
A short description of test [6]: In vivo inhibition of HDAC. It counts as organism-based.
The target in test [7] is Cystic fibrosis transmembrane conductance regulator (Homo sapiens) (UniProt P13569). In words: Inhibition of CFTR transcription assessed as decrease of CFTR protein level at 50 uM by immunoblot method.
In test [8] the target is T1, Histone deacetylase 7 (Homo sapiens). The test can be described thus: Inhibition of HDAC7 in human CFBE41o- cell line assessed as correction of mutant Fdelta508 CFTR trafficking to cell surface as glycoform at 1 uM by Immunoblot analysis. The essentials:
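CFBE41o- ΔF508 cells in α-MEM/10% FBS/2mM L-glutamine/puromycin are dosed at 1 μM every 24 h, chronically for up to 8 days, against DMSO. Lysates are made in Tris-HCl/NaCl/1% Triton X-100. 15μg protein is run on 8% SDS-PAGE and probed with M3A7 by chemiluminescence. Band B (ER) and band C (post-Golgi) are quantified, and the C/B ratio is calculated.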

Test [9] relates to BHK. In words: Inhibition of HDAC expressed in hamster BHK cell line assessed as increase in plasma membrane Fdelta508 CFTR protein at 5 uM by immunofluorescence method. Format: cell-based. The essentials: as §1

Cystic fibrosis transmembrane conductance regulator (Homo sapiens), sequence (P13569 whole entry, looked up): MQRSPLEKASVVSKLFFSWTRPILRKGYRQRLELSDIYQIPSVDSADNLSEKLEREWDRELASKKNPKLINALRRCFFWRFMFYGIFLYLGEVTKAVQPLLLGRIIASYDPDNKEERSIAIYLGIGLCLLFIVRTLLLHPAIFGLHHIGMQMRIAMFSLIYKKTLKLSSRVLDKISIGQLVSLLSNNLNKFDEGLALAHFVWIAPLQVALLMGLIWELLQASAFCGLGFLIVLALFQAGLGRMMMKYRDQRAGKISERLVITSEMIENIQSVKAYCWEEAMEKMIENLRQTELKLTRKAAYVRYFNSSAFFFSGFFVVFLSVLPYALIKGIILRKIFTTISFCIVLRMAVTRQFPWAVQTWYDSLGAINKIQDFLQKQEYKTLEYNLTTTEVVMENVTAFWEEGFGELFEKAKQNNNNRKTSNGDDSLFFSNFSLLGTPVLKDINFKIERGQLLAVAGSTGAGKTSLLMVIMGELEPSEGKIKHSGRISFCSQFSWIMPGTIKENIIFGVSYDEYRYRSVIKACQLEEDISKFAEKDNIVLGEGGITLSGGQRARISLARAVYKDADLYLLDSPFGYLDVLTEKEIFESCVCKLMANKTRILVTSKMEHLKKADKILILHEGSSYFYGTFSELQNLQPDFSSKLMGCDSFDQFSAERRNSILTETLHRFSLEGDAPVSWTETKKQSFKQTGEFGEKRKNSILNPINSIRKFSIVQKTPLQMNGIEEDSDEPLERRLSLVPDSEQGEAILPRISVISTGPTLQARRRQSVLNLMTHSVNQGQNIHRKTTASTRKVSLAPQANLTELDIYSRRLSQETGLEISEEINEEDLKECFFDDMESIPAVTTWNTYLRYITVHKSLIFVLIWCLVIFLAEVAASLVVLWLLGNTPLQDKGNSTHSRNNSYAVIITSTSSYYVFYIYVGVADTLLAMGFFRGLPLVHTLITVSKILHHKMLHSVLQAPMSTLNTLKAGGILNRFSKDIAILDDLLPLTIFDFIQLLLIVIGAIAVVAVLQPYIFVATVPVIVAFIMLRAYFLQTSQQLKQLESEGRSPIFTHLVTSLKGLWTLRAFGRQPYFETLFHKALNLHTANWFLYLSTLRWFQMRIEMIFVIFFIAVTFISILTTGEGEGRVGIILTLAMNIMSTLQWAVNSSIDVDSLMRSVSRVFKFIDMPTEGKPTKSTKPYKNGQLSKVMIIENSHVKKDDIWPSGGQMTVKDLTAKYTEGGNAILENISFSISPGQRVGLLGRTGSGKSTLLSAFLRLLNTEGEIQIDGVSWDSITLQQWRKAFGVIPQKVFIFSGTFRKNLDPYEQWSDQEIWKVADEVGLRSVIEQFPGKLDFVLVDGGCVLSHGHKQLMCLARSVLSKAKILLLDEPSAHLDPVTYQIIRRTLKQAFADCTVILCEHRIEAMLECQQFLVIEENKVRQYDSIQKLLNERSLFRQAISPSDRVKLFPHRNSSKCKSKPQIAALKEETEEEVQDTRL

Consider `C=C[C@@]1(C)CC(=O)[C@]2(O)[C@@]3(C)[C@@H](O)CCC(C)(C)[C@@H]3[C@H](O)[C@H](OC(C)=O)[C@@]2(C)O1`, for which the Activity stood at 6.5 uA.cm'-2 in [1], 23.1 uA.cm'-2 in test [2] and 3.7 uA.cm'-2 in test [3].

On to `O=C(CCCCCN1C(=O)c2cccc3cccc(c23)C1=O)NO`, for which the inhibition entry in test [4], in test [5], in test [7] and in test [8] was “Active” in each case. Besides, in test [6], 1000 nM corresponded to half-maximal inhibition (IC50).

Consider `O=C(CCCCCCC(=O)Nc1ccccc1)NO`, for which, in test [7], the inhibition result is “Active”.

For the compound `O=c1c(-c2ccc(O)cc2)coc2cc(O)cc(O)c12`, in test [3], the Activity turned out to be 3.7 uA.cm'-2.

The compound `CC(/C=C/C(=O)NO)=C\[C@@H](C)C(=O)c1ccc(N(C)C)cc1` [TRICHOSTATIN] displayed an IC50 in [6] of 100 nM. In addition, the inhibition result in [7] was “Active”.

`Nc1ccccc1NC(=O)c1ccc(CNC(=O)OCc2cccnc2)cc1` [ENTINOSTAT] yielded an IC50 in test [6] of 5000 nM. The inhibition entry in test [7] and in test [9] was “Active” each time.
